Reference: ChEMBL document CHEMBL1121761, “Antihypertensive pyrrolo[1,2-c]quinazolines and pyrrolo[1,2-c]quinazolinones” (1981)

Legend:
Assay type in all cases: functional, Artery
Rattus norvegicus [1] = test: Change in systolic blood pressure after 50 mg/kg oral administration in spontaneous hypertensive rats after 4 hr
Summary of the method: (§1)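 Male spontaneously hypertensive rats, four per dose, received oral doses suspended in 30% PEG 200, 10% PEG 400, 10% EtOH and 50% pH 7.50 phosphate buffer at 0.5 mL/100 g. A first dose of 100 mg/kg was followed by a second dose of 50 mg/kg. Tail-cuff systolic pressure was read before dosing and 2, 4 and 24 h after each dose. Postdose readings were compared with predose readings by paired Student's t test.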

Rattus norvegicus [2] = test: Change in systolic blood pressure after 100 mg/kg oral administration in spontaneous hypertensive rats after 24 hr; summary of the method: as §1
Rattus norvegicus [3] = test: Change in systolic blood pressure after 100 mg/kg oral administration in spontaneous hypertensive rats after 2 hr; summary of the method: as §1
Rattus norvegicus [4] = test: Change in systolic blood pressure after 50 mg/kg oral administration in spontaneous hypertensive rats after 24 hr; summary of the method: as §1
Rattus norvegicus [5] = test: Change in systolic blood pressure after 50 mg/kg oral administration in spontaneous hypertensive rats after 2 hr; summary of the method: as §1
Rattus norvegicus [6] = test: Change in systolic blood pressure after 100 mg/kg oral administration in spontaneous hypertensive rats after 4 hr; summary of the method: as §1
Rattus norvegicus [7] = test: Change in systolic blood pressure after 33 mg/kg oral administration in spontaneous hypertensive rats after 4 hr
Summary of the method: (§2)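 Reference agents were given orally to male SHR, four per dose, as a suspension in PEG 200/PEG 400/EtOH/pH 7.50 phosphate buffer vehicle at 0.5 mL/100 g. Systolic pressure was measured by tail cuff before dosing and at 2, 4 and 24 h after each dose. Predose and postdose levels were compared by paired Student's t test.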

Rattus norvegicus [8] = test: Change in systolic blood pressure after 33 mg/kg oral administration in spontaneous hypertensive rats after 24 hr; summary of the method: as §2
Rattus norvegicus [9] = test: Change in systolic blood pressure after 33 mg/kg oral administration in spontaneous hypertensive rats after 2 hr; summary of the method: as §2
Rattus norvegicus [10] = test: Change in systolic blood pressure after 12.5 mg/kg oral administration in spontaneous hypertensive rats after 24 hr; summary of the method: as §2
Rattus norvegicus [11] = test: Change in systolic blood pressure after 25 mg/kg oral administration in spontaneous hypertensive rats after 24 hr; summary of the method: as §2
Rattus norvegicus [12] = test: Change in systolic blood pressure after 25 mg/kg oral administration in spontaneous hypertensive rats after 4 hr; summary of the method: as §2
Rattus norvegicus [13] = test: Change in systolic blood pressure after 25 mg/kg oral administration in spontaneous hypertensive rats after 2 hr; summary of the method: as §2
Rattus norvegicus [14] = test: Change in systolic blood pressure after 12.5 mg/kg oral administration in spontaneous hypertensive rats after 2 hr; summary of the method: as §2
Rattus norvegicus [15] = test: Change in systolic blood pressure after 12.5 mg/kg oral administration in spontaneous hypertensive rats after 4 hr; summary of the method: as §2

SMILES	Delta blood pressure (Rattus norvegicus [1])	Delta blood pressure (Rattus norvegicus [2])	Delta blood pressure (Rattus norvegicus [3])	Delta blood pressure (Rattus norvegicus [4])	Delta blood pressure (Rattus norvegicus [5])	Delta blood pressure (Rattus norvegicus [6])	further results
CCOC(=O)c1cc2n(c1)CN(C)c1ccccc1-2	26	31	29	6.5	–	–	–
Cc1cc2c3ccccc3nc(O)n2c1	–	11	–	35	46	39	–
CC(C)NCC(O)COc1cccc2ccccc12 (configuration not stated) [PROPRANOLOL]	–	32.5	18.7	–	–	45	Delta blood pressure (Rattus norvegicus [7]): 28.7; Delta blood pressure (Rattus norvegicus [8]): 51.2; Delta blood pressure (Rattus norvegicus [9]): 27.5
CCOC(=O)c1cc2c3cc(C#N)ccc3ncn2c1	33	20	11.6	6.6	21.6	20	–
CCOC(=O)c1cc2c3cc(Cl)ccc3ncn2c1	31.3	5	17.5	7.5	13.8	16.3	–
CCOC(=O)c1cc2n(c1)CN(C(=O)OCC)c1ccccc1-2	42.5	20	6.2	23.7	18.7	11.2	–
CCOC(=O)c1cc2c3ccccc3n(CCC#N)c(=O)n2c1	19	45	–	59	–	2	–
CC#Cc1c(C)cc2c3ccccc3nc(O)n12.Cl	30	20.5	–	42	–	27	–
CCOC(=O)c1cc2n(c1)CN(CCC#N)c1ccccc1-2	38	1.2	13.8	–	33	11.3	–
COc1cc2nc(N3CCN(C(=O)c4ccco4)CC3)nc(N)c2cc1OC [PRAZOSIN]	–	–	–	–	–	–	Delta blood pressure (Rattus norvegicus [10]): 13.7; Delta blood pressure (Rattus norvegicus [11]): 41.2; Delta blood pressure (Rattus norvegicus [12]): 76.2; Delta blood pressure (Rattus norvegicus [13]): 56.2; Delta blood pressure (Rattus norvegicus [14]): 40; Delta blood pressure (Rattus norvegicus [15]): 48.2
COc1ccc2c(c1)nc(O)n1cc(C)cc21	31	15	6	12	28	9	–
